For 19 compounds, inhibition and Activity results are on record in ChEMBL document CHEMBL2040850, “Indole based cyclooxygenase inhibitors: synthesis, biological evaluation, docking and NMR screening” (Eur J Med Chem, 2012).

Calls of active or inactive are those of the source. The rule behind the calls is not given here.

Experiment [1] addresses Prostaglandin G/H synthase 2 (Homo sapiens) (UniProt P35354). Nature of the experiment: Inhibition of recombinant human COX2 assessed as PGE2 formation at 100 uM by enzyme immunoassay.
Experiment [2] shares this target. Nature of the experiment: Inhibition of human COX2 assessed as PGE2 formation at 100 uM by enzyme immunoassay.
Experiment [3] addresses Prostaglandin G/H synthase 1 (Ovis aries) (UniProt P05979). The experiment in a line: Inhibition of ovine COX1 assessed as PGE2 formation at 50 uM by enzyme immunoassay.
Experiment [4] deals with T1, Prostaglandin G/H synthase 2 (Homo sapiens) (UniProt P35354).
T1 sequence (whole entry): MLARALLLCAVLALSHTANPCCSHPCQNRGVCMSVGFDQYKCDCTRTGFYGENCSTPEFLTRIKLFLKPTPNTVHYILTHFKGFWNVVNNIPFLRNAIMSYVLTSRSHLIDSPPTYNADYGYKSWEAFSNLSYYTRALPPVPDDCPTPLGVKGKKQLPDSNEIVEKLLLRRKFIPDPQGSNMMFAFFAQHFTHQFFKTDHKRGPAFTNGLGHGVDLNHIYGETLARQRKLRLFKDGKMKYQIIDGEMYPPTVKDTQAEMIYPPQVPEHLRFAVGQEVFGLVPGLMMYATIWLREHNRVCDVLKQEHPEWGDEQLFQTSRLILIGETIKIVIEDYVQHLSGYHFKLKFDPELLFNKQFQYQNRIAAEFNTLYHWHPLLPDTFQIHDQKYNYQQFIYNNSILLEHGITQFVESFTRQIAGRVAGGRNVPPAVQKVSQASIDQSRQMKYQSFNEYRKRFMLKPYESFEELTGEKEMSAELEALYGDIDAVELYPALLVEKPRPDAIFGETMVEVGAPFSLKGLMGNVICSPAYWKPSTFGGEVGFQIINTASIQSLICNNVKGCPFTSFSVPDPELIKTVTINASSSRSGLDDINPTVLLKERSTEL
The experiment in a line: Inhibition of recombinant human COX2 assessed as PGF2alpha formation at 50 uM by enzyme immunoassay.

The target in experiment [5] is T2, Prostaglandin G/H synthase 1 (Ovis aries) (UniProt P05979).
T2 sequence (whole entry): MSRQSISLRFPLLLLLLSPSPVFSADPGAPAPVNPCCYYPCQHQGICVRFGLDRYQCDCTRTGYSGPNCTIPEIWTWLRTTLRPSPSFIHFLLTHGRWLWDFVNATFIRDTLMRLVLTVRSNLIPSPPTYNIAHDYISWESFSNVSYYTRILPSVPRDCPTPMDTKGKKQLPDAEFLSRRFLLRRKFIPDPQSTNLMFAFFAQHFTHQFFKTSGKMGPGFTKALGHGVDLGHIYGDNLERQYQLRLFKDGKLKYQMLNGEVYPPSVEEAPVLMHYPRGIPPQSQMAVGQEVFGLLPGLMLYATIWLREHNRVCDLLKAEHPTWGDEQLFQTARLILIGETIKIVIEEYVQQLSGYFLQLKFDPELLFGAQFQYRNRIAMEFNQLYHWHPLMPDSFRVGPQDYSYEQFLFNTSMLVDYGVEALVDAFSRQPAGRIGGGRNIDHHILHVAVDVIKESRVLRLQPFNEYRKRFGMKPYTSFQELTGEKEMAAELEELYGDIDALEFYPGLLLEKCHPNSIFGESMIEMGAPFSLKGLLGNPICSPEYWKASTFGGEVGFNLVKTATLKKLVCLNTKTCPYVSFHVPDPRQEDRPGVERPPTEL
The experiment in a line: Reversible binding affinity to ram seminal vesicle COX1 at 300 uM by STD-NMR spectroscopy. The gist of the method: (§1)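 STD-NMR of ligand binding to COX-1 (ram seminal vesicle) or COX-2 (sheep placenta) in 80 mM Tris–HCl pH 8.0 with 0.1% Tween 20 and 300 µM DDC. Final mixture was about 3 µM enzyme and 300 µM ligand, added from a 2 mM DMSO-d6 stock. Protein irradiated at -300 Hz with 51 shaped 90° pulses (2.5 s total saturation), 20 ms spin-lock filter, 1024 transients.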

Experiment [6] deals with T2, Prostaglandin G/H synthase 1 (Ovis aries). As to conditions: 1 uM.
In experiment [7] the target is T3, Prostaglandin G/H synthase 2 (Ovis aries) (UniProt P79208).
T3 sequence (whole entry): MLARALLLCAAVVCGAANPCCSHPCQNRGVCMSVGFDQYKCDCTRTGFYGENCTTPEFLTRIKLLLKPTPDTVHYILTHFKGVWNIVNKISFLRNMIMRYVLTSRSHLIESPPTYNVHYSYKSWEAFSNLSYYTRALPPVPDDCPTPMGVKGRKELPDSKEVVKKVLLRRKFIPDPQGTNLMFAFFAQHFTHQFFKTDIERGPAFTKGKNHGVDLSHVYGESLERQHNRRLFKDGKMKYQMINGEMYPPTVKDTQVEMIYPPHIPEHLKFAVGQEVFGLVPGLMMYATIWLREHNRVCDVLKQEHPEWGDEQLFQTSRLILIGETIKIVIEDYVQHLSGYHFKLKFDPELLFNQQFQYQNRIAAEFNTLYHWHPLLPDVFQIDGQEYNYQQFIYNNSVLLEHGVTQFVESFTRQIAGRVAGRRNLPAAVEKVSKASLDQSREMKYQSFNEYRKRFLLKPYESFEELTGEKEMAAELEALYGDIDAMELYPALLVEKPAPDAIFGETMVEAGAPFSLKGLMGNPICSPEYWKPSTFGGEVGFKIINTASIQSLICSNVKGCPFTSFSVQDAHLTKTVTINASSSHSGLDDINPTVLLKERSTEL
Nature of the experiment: Reversible binding affinity to sheep placenta COX2 at 300 uM by STD-NMR spectroscopy. The gist of the method:
as §1

In general, inhibition refers to the drop in the measured response relative to a control, in per cent. For the compound `CS(=O)(=O)c1ccc2[nH]c(Cc3ccc(F)cc3)c(Cc3ccc(F)cc3)c2c1`, in experiment [1], the inhibition result is “inactive”.

Turning to `CS(=O)(=O)c1ccc2[nH]cc(Cc3ccc(Br)cc3)c2c1`, the inhibition in experiment [2] stood at 26%.

On to `CS(=O)(=O)c1ccc2c(c1)c(Cc1ccc(Br)cc1)cn2CC(O)CC(F)(F)F` (stereo not given), for which the inhibition in experiment [3] is 12%; in experiment [4] it was 23%; in experiment [2], 15%.

As to `NS(=O)(=O)c1ccc2[nH]c(Cc3ccc(Cl)cc3)c(Cc3ccc(Cl)cc3)c2c1`, the inhibition in experiment [3] was determined as 41%.

As to `NS(=O)(=O)c1ccc2[nH]cc(Cc3ccc(F)cc3)c2c1`, the result in experiment [5] was Active. Further, the inhibition was determined as 40% in experiment [3], 32% in experiment [4] and 20% in experiment [2].

Take `COc1ccc2c(c1)c(CC(=O)O)c(C)n2C(=O)c1ccc(Cl)cc1`: the inhibition in experiment [6] stood at 46%.

Take `NS(=O)(=O)c1ccc2[nH]cc(Cc3ccc(Br)cc3)c2c1`: the inhibition in experiment [3] stood at 19%; in experiment [4], 23%.

For the compound `NS(=O)(=O)c1ccc2[nH]cc(Cc3ccc(Cl)cc3)c2c1`, the inhibition came out at 21% in experiment [3], 32% in experiment [4] and 31% in experiment [2].

Consider `CS(=O)(=O)c1ccc2[nH]cc(Cc3ccc(Cl)cc3)c2c1`, for which the inhibition in experiment [2] came out at 24%.

Take `CS(=O)(=O)c1ccc2[nH]c(Cc3ccc(Cl)cc3)c(Cc3ccc(Cl)cc3)c2c1`: in experiment [1], the inhibition result was “inactive”. Moreover, the inhibition in experiment [3] came to 25%; in experiment [4], 24%.

In the case of `CS(=O)(=O)c1ccc2c(c1)c(Cc1ccc(Br)cc1)cn2C=CCC(F)(F)F` (mixture of isomers), the inhibition in experiment [3] amounted to 20%; in experiment [4], 21%; in experiment [2], 19%.

As for `CS(=O)(=O)c1ccc2c(c1)c(Cc1ccc(Cl)cc1)cn2C=CCC(F)(F)F` (mixture of isomers), the inhibition in experiment [3] was 11%; in experiment [2], 23%.

For the compound `CS(=O)(=O)c1ccc2c(c1)c(Cc1ccc(Cl)cc1)cn2CC(O)CC(F)(F)F` (stereo not given), the inhibition amounted to 8% in experiment [3], 20% in experiment [4] and 34% in experiment [2].

For the compound `NS(=O)(=O)c1ccc2[nH]c(Cc3ccc(F)cc3)c(Cc3ccc(F)cc3)c2c1`, the result in experiment [7] was Active. For the same compound, the inhibition in experiment [3] amounted to 18%.

Consider `CS(=O)(=O)c1ccc2[nH]c(Cc3ccc(Br)cc3)c(Cc3ccc(Br)cc3)c2c1`, for which, in experiment [1], the inhibition entry was “inactive”.

`NS(=O)(=O)c1ccc2[nH]c(Cc3ccc(Br)cc3)c(Cc3ccc(Br)cc3)c2c1`: in experiment [3], the inhibition came to 35%.

Take `CS(=O)(=O)c1ccc2c(c1)c(Cc1ccc(F)cc1)cn2CC(O)CC(F)(F)F` (stereo not given): the figures for the inhibition in experiment [3] and in experiment [2] were 14% and 9%, respectively.

For `CS(=O)(=O)c1ccc2c(c1)c(Cc1ccc(F)cc1)cn2C=CCC(F)(F)F` (mixture of isomers), the inhibition stood at 8% in experiment [3], 12% in experiment [4] and 18% in experiment [2].

For `NS(=O)(=O)c1ccc(Cc2c[nH]c3ccc(Br)cc23)cc1`, the inhibition in experiment [3] was 11%; in experiment [4] it was 22%; in experiment [2], 27%.
